Reference: publication PMC7317421 (Clinical Pharmacology in Drug Development, 2020)
Read-outs that look alike come from different tables or passages of the source.

Assays:
[1] = humans; cited from earlier work
[2] = assay type: in vivo, human; conditions: for AUCtau / Cmax: mean (SD)
[3] = assay type: in vivo, human; conditions: for Median Tmax (range) / Cmax / t½: 100 mg single oral dose, Part 3; for Cmax: arithmetic mean (SD); for t½: mean ± SD
[4] = Plasma pharmacokinetics, single ascending oral doses after overnight fast; assay type: in vivo, human; conditions: fasted, Part 1; for AUC0‐∞ / Cmax: arithmetic mean (SD); for t½: mean ± SD
Method in brief: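 Randomized, double‑blind, placebo‑controlled interleaving crossover in 2 cohorts of 8. Each cohort received 4 ascending single doses, ≥10 days apart, taken with water after a ≥10‑h overnight fast. Blood sampled up to 72 h postdose. Plasma was extracted by protein precipitation with a stable‑isotope internal standard and measured by LC‑MS/MS with calibration 2.00–1000 ng/mL (LLOQ 2.00 ng/mL). Noncompartmental parameters were summarized descriptively by dose.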

hepatic DNL = assay: Fructose-stimulated hepatic DNL inhibition; assay type: in vivo, human
Method in brief: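 Part 2, with baseline on day −6 and repeat on day 14 of dosing. On the evening/night before each challenge, subjects drank 4 doses of 70% D2O (60 mL each). Oral fructose 0.25 g/kg was then given every 30 min from 0 to 9.5 h, with dosing at 0 h. Body‑water deuterium was measured. Triglyceride‑palmitate was isolated from plasma by Folch extraction and TLC, and its methyl ester analysed by GC‑pyrolysis isotope‑ratio MS. Basal‑adjusted % newly made palmitate and AUEC10 were calculated.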

[5] = Platelet count and mean platelet volume; assay type: in vivo, human
[6] = Fasting and postprandial serum triglycerides and fasting lipids; assay type: in vivo, human
Method in brief: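 Part 2, randomized 4:1 to drug or placebo with food, once daily or every 12 hours on days 1‑14. Fasting lipids were sampled after overnight fasts over 16 days. Total cholesterol, direct LDL and HDL were run on an automated chemistry analyzer. Postprandial triglycerides: 12 serial samples over 24 h on days 0 and 12. AUEC by trapezoid rule, averaged as AUEC24/24 when first, last and ≥75% of samples were available. Baseline was the mean of 0‑h values on days 0‑1.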

[7] = monkeys; cited from earlier work
[8] = rats; cited from earlier work
[9] = Safety and tolerability: adverse events, vital signs, ECG; assay type: in vivo, human
Method in brief: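 Observed and self‑reported AEs, clinically significant physical‑exam changes and abnormal laboratory results were recorded. Vital signs and 12‑lead ECGs were monitored throughout. In Part 2, AEs were tallied separately for drug alone (days 1‑13) and for the periods with fructose/D2O. The safety set was everyone receiving ≥1 dose of study drug or fructose/D2O. Data were reviewed on an ongoing basis and summarized descriptively.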

[10] = 100 mg single dose, high‐fat meal vs fasted
[11] = 100 mg every 12 hours, same withdrawn subject

Cc1nc2ccc(C(=O)N3CCC4(CC3)CC(=O)c3c(cnn3C(C)C)C4)cc2[nH]1 [PF‐05175157]
platelet count [1]: decreased platelet count

COc1cc(C(=O)N2CCC3(CC2)CC(=O)c2c(cnn2C(C)C)C3)cc(-c2ccc(C(=O)O)cc2)n1 [PF‐05221304]
Median Tmax (range) ([2]; Day 1, 1 mg every 12 hours): 3.0 (3.0‐5.0) h | AUCtau ([2]; Day 1, 1 mg every 12 hours): 384.5 (71.1) ng·h/mL | Cmax ([2]; Day 1, 1 mg every 12 hours): 54.4 (9.0) ng/mL | Median Tmax (range) ([2]; Day 1, 3 mg every 12 hours): 5.0 (2.0‐6.0) h | AUCtau ([2]; Day 1, 3 mg every 12 hours): 1038 (131.4) ng·h/mL | Cmax ([2]; Day 1, 3 mg every 12 hours): 142.7 (21.2) ng/mL | Median Tmax (range) ([2]; Day 1, 10 mg every 12 hours): 3.5 (1.0‐5.0) h | AUCtau ([2]; Day 1, 10 mg every 12 hours): 3811 (767.3) ng·h/mL | Cmax ([2]; Day 1, 10 mg every 12 hours): 584.6 (91.2) ng/mL | Median Tmax (range) ([2]; Day 1, 30 mg every 12 hours): 5.0 (3.0‐5.0) h | Cmax ([2]; Day 1, 30 mg every 12 hours): 1689 (256.7) ng/mL | Median Tmax (range) ([2]; Day 1, 40 mg once daily): 4.0 (2.0‐8.0) h | Cmax ([2]; Day 1, 40 mg once daily): 1986 (591.8) ng/mL | Median Tmax (range) ([2]; Day 1, 100 mg every 12 hours): 3.5 (0.5‐5.0) h | Cmax ([2]; Day 1, 100 mg every 12 hours): 6831 (1388.6) ng/mL | Median Tmax (range) ([2]; Day 1, 100 mg once daily): 4.0 (2.0‐6.0) h | Cmax ([2]; Day 1, 100 mg once daily): 5965 (1252.2) ng/mL | Median Tmax (range) ([2]; Day 7, 1 mg every 12 hours): 3.0 (2.0‐5.0) h | AUCtau ([2]; Day 7, 1 mg every 12 hours): 760.4 (202.4) ng·h/mL | Cmax ([2]; Day 7, 1 mg every 12 hours): 91.4 (19.3) ng/mL | Median Tmax (range) ([2]; Day 7, 3 mg every 12 hours): 5.0 (3.0‐5.1) h | AUCtau ([2]; Day 7, 3 mg every 12 hours): 2264 (484.8) ng·h/mL | Cmax ([2]; Day 7, 3 mg every 12 hours): 283.1 (49.1) ng/mL | Median Tmax (range) ([2]; Day 7, 10 mg every 12 hours): 5.0 (5.0‐6.0) h | AUCtau ([2]; Day 7, 10 mg every 12 hours): 8334 (2131.6) ng·h/mL | Cmax ([2]; Day 7, 10 mg every 12 hours): 1009 (215.9) ng/mL | Median Tmax (range) ([2]; Day 7, 30 mg every 12 hours): 5.0 (3.0‐6.0) h | Cmax ([2]; Day 7, 30 mg every 12 hours): 3229 (741.0) ng/mL | Median Tmax (range) ([2]; Day 7, 40 mg once daily): 4.0 (3.0‐6.0) h | Cmax ([2]; Day 7, 40 mg once daily): 2654 (674.6) ng/mL | Median Tmax (range) ([2]; Day 7, 100 mg every 12 hours): 3.5 (3.0‐5.0) h | Median Tmax (range) ([2]; Day 7, 100 mg once daily): 4.0 (2.0‐6.0) h | Cmax ([2]; Day 7, 100 mg once daily): 7894 (1117.5) ng/mL | excreted in urine as unchanged drug over the dosing interval (Aeτ) ([2]; day 7, Part 2): Less than 1% | accumulation for AUCtau ([2]; every‐12‐hour dosing): approximately 2 fold | median Tmax ([2]; multiple oral doses 1‐100 mg every 12 hours and 40‐100 mg once daily with food): 3 to 5 h | accumulation for AUCtau ([2]; once‐daily dosing): approximately 1.5 fold | steady state achieved (trough concentrations) ([2]; repeated dosing, Part 2): ≤ 7 days | Geometric mean AUC0‐∞ ([3]; 100 mg single dose, fasted): 79 320 ng·h/mL | geometric mean Cmax ([3]; 100 mg single dose, fasted, CV% 25%): 7479 ng/mL | Geometric mean AUC0‐∞ ([3]; 100 mg single dose, fed): 72 360 ng·h/mL | geometric mean Cmax ([3]; 100 mg single dose, fed, CV% 41%): 5592 ng/mL | decrease of AUC0‐∞ with food [3, 10]: ~9% | plasma Cmax reduction with food [3, 10]: 25% | Median Tmax (range) ([3]; fasted state): 2.5 (1.0‐3.0) h | Cmax ([3]; fasted state): 7671 (1699.8) ng/mL | t½ ([3]; fasted state): 12.3 ± 2.0 h | Median Tmax (range) ([3]; fed state): 5.0 (2.0‐8.0) h | Cmax ([3]; fed state): 5947 (1982.1) ng/mL | t½ ([3]; fed state): 13.2 ± 3.5 h | Median Tmax (range) ([4]; 1 mg single oral dose): 2.0 (1.0‐3.0) h | AUC0‐∞ ([4]; 1 mg single oral dose): 670.5 (182.2) ng·h/mL | Cmax ([4]; 1 mg single oral dose): 48.3 (8.2) ng/mL | t½ ([4]; 1 mg single oral dose): 13.6 ± 3.4 h | Median Tmax (range) ([4]; 3 mg single oral dose): 2.5 (1.1‐4.0) h | AUC0‐∞ ([4]; 3 mg single oral dose): 2508 (476.0) ng·h/mL | Cmax ([4]; 3 mg single oral dose): 177.0 (46.3) ng/mL | t½ ([4]; 3 mg single oral dose): 13.5 ± 3.5 h | Median Tmax (range) ([4]; 10 mg single oral dose): 3.0 (1.0‐5.0) h | AUC0‐∞ ([4]; 10 mg single oral dose): 8603 (1603.8) ng·h/mL | Cmax ([4]; 10 mg single oral dose): 608.5 (134.0) ng/mL | t½ ([4]; 10 mg single oral dose): 18.3 ± 2.3 h | Median Tmax (range) ([4]; 30 mg single oral dose): 2.0 (0.5‐4.0) h | Cmax ([4]; 30 mg single oral dose): 2008 (421.7) ng/mL | t½ ([4]; 30 mg single oral dose): 17.6 ± 2.6 h | Median Tmax (range) ([4]; 100 mg single oral dose): 2.0 (1.0‐4.0) h | Cmax ([4]; 100 mg single oral dose): 7435 (1904.5) ng/mL | t½ ([4]; 100 mg single oral dose): 16.0 ± 3.6 h | Median Tmax (range) ([4]; 200 mg single oral dose): 2.0 (0.5‐4.0) h | t½ ([4]; 200 mg single oral dose): 15.3 ± 3.4 h | Median Tmax (range) ([4]; 240 mg single oral dose): 1.5 (1.0‐4.0) h | t½ ([4]; 240 mg single oral dose): 15.2 ± 2.8 h | Adjusted % inhibition of newly made triglyceride‐palmitate (DNL), AUEC10 (hepatic DNL; 10 mg Q12H, day 14 vs baseline (day −6)): 80.0% | hepatic DNL inhibition over a 10‐hour period postdose (hepatic DNL; doses <40 mg/day): ≤ 80% | inhibition of DNL (AUEC of newly made triglyceride‐palmitate), near‐maximal (hepatic DNL; doses ≥40 mg/day, 14 days): > 90% | maximum decline from day 0 in platelet count (1 subject, moderate AE) ([5]; 100 mg every 12 hours, day 13 + 24 hours, one person): 53 000 /µL | platelet volume ([5]; doses ≥20 mg/day administered every 12 hours): increases in platelet volume | platelet count ([5]; repeated doses ≤40 mg/day): No change in platelet count | platelet count ([5]; repeated dosing ≥60 mg/day): gradual decline in platelet count from day 7 onward | lowest platelet count observed ([5]; repeated dosing, Part 2): ≥ 100 000 /µL | platelet count ([5]; single doses, 1‐ to 240‐mg dose range): did not change | elevated fasting serum triglyceride levels (1 subject) [6, 11]: 2.1 fold | elevated postprandial serum triglyceride levels (1 subject) [6, 11]: 2.6 fold | fasting and postprandial serum triglyceride levels ([6]; repeated daily doses ≥40 mg/day): increased | asymmetric hepatic distribution [7]: ≥ 100 fold | asymmetric hepatic distribution [8]: ≥ 100 fold | subjects with AEs ([9]; Part 1 (single doses, PF‐05221304 or placebo periods)): 5 subjects | subjects with AEs ([9]; Part 3 (100 mg single dose fed/fasted)): 3 subjects | vital signs or cardiac conduction intervals (12‐lead ECG) ([9]; all parts): no clinically significant changes | tolerability ([9]; single 1‐240 mg, repeated 2‐200 mg daily): well tolerated at all doses | maximum tolerated dose ([9]; up to 240 mg single, 200 mg/day repeated): not identified
